Consider four molecules from ChEMBL document CHEMBL4011621, “A Novel Series of Highly Potent Small Molecule Inhibitors of Rhinovirus Replication” (J Med Chem, 2017).

Data set [1] can be described thus: Cytotoxicity against human H1HeLa cells assessed as decrease in cell viability after 3 days by MTT assay. In kind it is cell-based, H1-HeLa. (Formazan colour is commonly taken as a measure of viable cells.)
The next data set relates to rhinovirus A21. The data set can be described thus: Antiviral activity against Human rhinovirus A21 infected in human H1HeLa cells assessed as protection against virus induced cytopathic effect after 3 days by MTT assay. Format: functional, cell-based. The conditions noted are these: Rhinovirus A, H1-HeLa, 72 h. The essentials:
(§1)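 CPE-reduction assay in H1HeLa cells plated 2 d before. Equal volumes of virus and compound were added and held at 33 °C for 3 d under CO2. Supernatant was removed, then MTT was added for 1 h at 37 °C. Formazan was dissolved and read at 540 nm against a 690 nm reference. Survival was scaled between uninfected untreated wells (100%) and virus-only wells (0%); mean ± SD, three experiments.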

In data set [2] the test system is rhinovirus B14. The data set can be described thus: Antiviral activity against Human rhinovirus B14 harboring VP1 C199Y mutant infected in human HeLa Rh cells assessed as protection against virus induced cytopathic effect after 3 days by MTT assay. Format: functional, cell-based. A general note: Damage to the host cells serves as the signal in cytopathic effect assays.

The subject of data set [3] is rhinovirus B14. Nature of the data set: Antiviral activity against Human rhinovirus B14 infected in H1HeLa cells assessed as decrease in viral dsRNA at 6 times EC50 treated simultaneously with infection by DAPI staining based immunofluorescence assay. Format: functional, cell-based. The essentials:
(§2)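 Cells were infected with hRV type 14 or type 16 at MOI 1. Compound was given 1 h before infection, at infection (0 h), or at later hourly time points. At 9 h post-infection, cells were fixed in ice-cold methanol–acetone 3:1 and stained with anti-dsRNA antibody (J2), an Alexa Fluor 488 anti-mouse secondary and DAPI, then imaged. Infected-cell count over total nuclei was expressed as % of untreated virus control; mean ± SD, three experiments.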

In data set [4] the test system is rhinovirus A16. Nature of the data set: Antiviral activity against Human rhinovirus A16 infected in H1HeLa cells assessed as decrease in viral dsRNA at 6 times EC50 treated simultaneously with infection by DAPI staining based immunofluorescence assay. Format: functional, cell-based. The essentials:
as §2

Data set [5] can be described thus: Selectivity index, ratio of CC50 for human H1HeLa cells to EC50 for Human rhinovirus A71 infected in human H1HeLa cells. In kind it is toxicity, cell-based. The conditions noted are these: read-out: Ratio CC50/EC50. The essentials:
(§3)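 H1HeLa cells plated 2 d ahead; virus plus compound (equal volumes) incubated 33 °C, 3 d, CO2. MTT 1 h at 37 °C, A540/A690. Survival scaled between uninfected untreated (100%) and virus-only (0%) wells to give EC50. CC50 = 50% cell death by MTT in H1HeLa. SI = CC50/EC50; at least three independent experiments.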

The test system of data set [6] is rhinovirus B14. The data set can be described thus: Antiviral activity against Human rhinovirus B14 harboring VP1 A150V/E276K double mutant infected in human HeLa Rh cells assessed as protection against virus induced cytopathic effect after 3 days by MTT assay. In kind it is functional, cell-based.
The nature of data set [7]: Cytotoxicity against human HeLa Rh cells assessed as decrease in cell viability after 3 days by MTT assay. Format: cell-based.
Data set [8] has as its system rhinovirus B14. The data set can be described thus: Antiviral activity against Human rhinovirus B14 infected in H1HeLa cells assessed as decrease in viral dsRNA at 6 times EC50 treated every 1 hr for 9 hrs after infection by DAPI staining based immunofluorescence assay. Format: functional, cell-based. The essentials: as §2
The subject of data set [9] is rhinovirus A16. The data set can be described thus: Antiviral activity against Human rhinovirus A16 infected in H1HeLa cells assessed as decrease in viral dsRNA at 6 times EC50 treated 1 hr prior to infection by DAPI staining based immunofluorescence assay. In kind it is functional, cell-based. The essentials:
as §2

The nature of data set [10]: Selectivity index, ratio of CC50 for human HeLa cells to EC50 for human poliovirus 3 infected in human HeLa cells. Format: toxicity, cell-based. The conditions noted are these: read-out: Ratio CC50/EC50. The essentials: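 SI = CC50/EC50 in HeLa cells. CC50 = 50% cell death by MTT. EC50 = 50% inhibition of PV3 CPE by MTT after 2 d at 37 °C, survival scaled to uninfected (100%) and virus-only (0%) wells. At least three independent experiments.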

For data set [11], the system named is rhinovirus A16. The data set can be described thus: Antiviral activity against Human rhinovirus A16 infected in human H1HeLa cells assessed as protection against virus induced cytopathic effect after 3 days by MTT assay. In kind it is functional, cell-based. The conditions noted are these: Rhinovirus A, H1-HeLa, 72 h. The essentials: as §1
Data set [12] has as its system rhinovirus B14. The data set can be described thus: Antiviral activity against Human rhinovirus B14 infected in H1HeLa cells assessed as decrease in viral dsRNA at 6 times EC50 treated 1 hr prior to infection by DAPI staining based immunofluorescence assay. Format: functional, cell-based. The essentials: as §2
Data set [13] is described as follows: Antiviral activity against Human rhinovirus A71 infected in human H1HeLa cells assessed as protection against virus induced cytopathic effect after 3 days by MTT assay. The conditions noted are these: Rhinovirus A, H1-HeLa, 72 h. In kind it is functional, cell-based. The essentials: as §1
In data set [14] the test system is rhinovirus B14. The data set can be described thus: Antiviral activity against Human rhinovirus B14 infected in human H1HeLa cells assessed as protection against virus induced cytopathic effect after 3 days by MTT assay. In kind it is functional, cell-based. The conditions noted are these: Rhinovirus B, H1-HeLa, 72 h.
Data set [15] is described as follows: Selectivity index, ratio of CC50 for human H1HeLa cells to EC50 for Human rhinovirus B14 infected in human H1HeLa cells. In kind it is toxicity, cell-based. The conditions noted are these: read-out: Ratio CC50/EC50. The essentials: as §3
The subject of another data set is Poliovirus 3. Nature of the data set: Antiviral activity against Human poliovirus 3 infected in human HeLa cells assessed as protection against virus induced cytopathic effect after 2 days by MTT assay. The conditions noted are these: Enterovirus C, 48 h. In kind it is functional, cell-based. The essentials: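 HeLa cells; MTT-based CPE reduction. Virus and compound added in equal volumes, incubated 37 °C for 2 d in CO2. Supernatant removed, MTT 1 h at 37 °C, formazan dissolved, absorbance 540 nm (690 nm reference). Uninfected untreated wells = 100% survival, virus-only = 0%. EC50 = 50% inhibition; means ± SD, three experiments.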

Data set [16] can be described thus: Cytotoxicity aganist human HeLa cells assessed as decrease in cell viability after 2 days by MTT assay. Format: cell-based.
Data set [17] is described as follows: Selectivity index, ratio of CC50 for human H1HeLa cells to EC50 for Human rhinovirus A21 infected in human H1HeLa cells. Format: toxicity, cell-based. The conditions noted are these: read-out: Ratio CC50/EC50. The essentials:
as §3

In data set [18] the test system is rhinovirus B14. Nature of the data set: Antiviral activity against Human rhinovirus B14 infected in H1HeLa cells assessed as decrease in viral dsRNA at 6 times EC50 treated every 1 hr for 6 hrs after infection by DAPI staining based immunofluorescence assay. In kind it is functional, cell-based. The essentials: as §2
Data set [19] has as its system rhinovirus A16. Nature of the data set: Antiviral activity against Human rhinovirus A16 infected in H1HeLa cells assessed as decrease in viral dsRNA at 6 times EC50 treated every 1 hr for 9 hrs after infection by DAPI staining based immunofluorescence assay. In kind it is functional, cell-based. The essentials:
as §2

Active and inactive are the calls of the source. No cut-off for these calls is given here.

The term CC50 denotes the concentration that lowers cell viability or growth by half. Usually EC50 stands for the concentration that produces a half-maximal response. `Cc1cc(CCCOc2c(C)cc(-c3noc(C(F)(F)F)n3)cc2C)on1` [PLECONARIL]: the CC50 at 72 h in [1] was 19700 nM; in data set [7] it was greater than 10000 nM. Also, the EC50 with rhinovirus A21 is 73 nM; in the data set on rhinovirus B14 [2], 2310 nM; in the data set with rhinovirus B14 [6], 1490 nM; in the data set with rhinovirus A16 [11], 350 nM; in data set [13] it was 9.4 nM; with rhinovirus B14 [14] it was 75 to 92 nM. Also, the EC50 with Poliovirus 3 stood at 1400 nM. Further, the result with rhinovirus B14 [3], with rhinovirus A16 [4], with rhinovirus A16 [9] and in the data set on rhinovirus B14 [12] was Active. Moreover, the selectivity ratio in data set [5] came to 2100; in data set [10] it was 19; in data set [15], 210; in data set [17], 270. The result in the data set on rhinovirus B14 [8] was inactive. Also, the half-maximal cytotoxic concentration (CC50) at 48 h in [16] was 25900 nM.

Regarding `CCOC(=O)/C=C/[C@H](C[C@@H]1CCNC1=O)NC(=O)[C@@H](CC(=O)[C@@H](NC(=O)c1cc(C)on1)C(C)C)Cc1ccc(F)cc1` [RUPINTRIVIR], in the data set on rhinovirus A16 [11], the 50% effective concentration (EC50) was determined as 30 nM. In addition, in the data set on rhinovirus B14 [18], the outcome was Active.

Regarding `C#CC[C@@H](C(=O)N[C@H](/C=C/C(=O)OCC)C[C@@H]1CCNC1=O)n1cccc(NC(=O)c2cc(C)on2)c1=O` [IMOCITRELVIR], the results for the EC50 with rhinovirus B14 [2], in the data set on rhinovirus B14 [6] and in the data set with rhinovirus B14 [14] were 56 nM, 49 nM and 45 nM, respectively. For the same molecule, in [7], the CC50 at 72 h is greater than 3000 nM.

Consider `CNC(=O)c1cc(Oc2ccc3c(C)c(C(=O)OC(C)C)sc3c2)ccn1`, for which the CC50 at 72 h was 18100 nM in data set [1] and greater than 3000 nM in data set [7]. For the same molecule, the EC50 was 78 nM in the data set with rhinovirus A21; 2370 nM in the data set on rhinovirus B14 [2]; 264 nM with rhinovirus B14 [6]; 230 nM with rhinovirus A16 [11]; 15 nM in [13]; 70 to 83 nM with rhinovirus B14 [14]. For the same molecule, the 50% effective concentration (EC50) with Poliovirus 3 was 63 nM. In addition, the result in the data set on rhinovirus A16 [19] and in the data set on rhinovirus B14 [8] was inactive. Also, the result in the data set on rhinovirus B14 [3], with rhinovirus A16 [4], in the data set with rhinovirus A16 [9] and in the data set on rhinovirus B14 [12] was Active. For the same molecule, the selectivity ratio in data set [5] was determined as 1200; in data set [10], 150; in data set [15] it was 220; in data set [17], 230. In addition, the CC50 at 48 h in [16] was 9600 nM.
